The source of these data is ChEMBL document CHEMBL3232956, “Solid-supported synthesis, molecular modeling, and biological activity of long-chain arylpiperazine derivatives with cyclic amino acid amide fragments as 5-HT(7) and 5-HT(1A) receptor ligands” (Eur J Med Chem, 2014).

As usually defined, the Ki is a measure of affinity in units of concentration, obtained from inhibition or displacement. A low value points to tighter binding.

A value given as a limit tells only on which side of the number the result lay.

What all share (type): cell-based
In assay [1] the test system is HEK293. Description: Selectivity ratio of Ki for human 5-HT7 receptor expressed in HEK293 cells to Ki for human 5-HT1A receptor expressed in HEK293 cells. In outline: (§1)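 Ratios computed from Ki values from radioligand displacement in HEK293 membranes stably expressing human receptors: [3H]-8-OH-DPAT for 5-HT1A (1 h, room temperature) and [3H]-5-CT for 5-HT7b (1 h, 37 °C), filtration read-out. Each compound in triplicate at 7-8 concentrations (10^-11–10^-4 M); Ki by Cheng-Prusoff.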

Assay [2] has as its target 5-hydroxytryptamine receptor 7 (Homo sapiens, UniProt P34969). As to the kind of experiment: Displacement of [3H]-5-CT from human 5-HT7 receptor expressed in HEK293 cells after 1 hr by beta-counting. On the technique in general: Loss of bound radioactivity is the signal in a displacement assay; it reports binding, not function.
In assay [3] the target is T1, 5-hydroxytryptamine receptor 1A (Homo sapiens, UniProt P08908).
T1 sequence (P08908 whole entry): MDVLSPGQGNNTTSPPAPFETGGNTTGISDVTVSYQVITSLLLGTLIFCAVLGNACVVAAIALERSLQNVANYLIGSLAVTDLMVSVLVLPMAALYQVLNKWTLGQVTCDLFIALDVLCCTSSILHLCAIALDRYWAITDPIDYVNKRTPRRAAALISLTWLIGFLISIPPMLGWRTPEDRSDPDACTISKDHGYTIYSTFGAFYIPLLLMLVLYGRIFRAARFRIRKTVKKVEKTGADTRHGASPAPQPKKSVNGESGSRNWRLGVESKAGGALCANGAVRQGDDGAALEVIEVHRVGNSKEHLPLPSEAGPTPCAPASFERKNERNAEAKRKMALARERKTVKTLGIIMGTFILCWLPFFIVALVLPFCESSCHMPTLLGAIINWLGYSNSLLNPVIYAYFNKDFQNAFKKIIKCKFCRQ
Description: Displacement of [3H]-8-OH-DPAT from human 5-HT1A receptor expressed in HEK293 cells after 1 hr by beta-counting. In outline: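 Human 5-HT1A receptor stably expressed in HEK293 cells; pellet homogenized in 20 vol buffer (50 mM Tris-HCl, 0.1 mM EDTA, 4 mM MgCl2, 0.1% ascorbate, pargyline), spun twice 35,000 g 20 min 4 °C, 15 min 37 °C between spins. Displacement of [3H]-8-OH-DPAT (187 Ci/mmol), 1 h room temperature; filtration, filter-bound radioactivity. Triplicate at 7-8 concentrations (10^-11–10^-4 M); Ki via Cheng-Prusoff.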

Assay [4] relates to HEK293. Description: Selectivity ratio of Ki for human 5-HT1A receptor expressed in HEK293 cells to Ki for human 5-HT7 receptor expressed in HEK293 cells. In outline:
as §1

Sequence of 5-hydroxytryptamine receptor 7 (P34969 whole entry): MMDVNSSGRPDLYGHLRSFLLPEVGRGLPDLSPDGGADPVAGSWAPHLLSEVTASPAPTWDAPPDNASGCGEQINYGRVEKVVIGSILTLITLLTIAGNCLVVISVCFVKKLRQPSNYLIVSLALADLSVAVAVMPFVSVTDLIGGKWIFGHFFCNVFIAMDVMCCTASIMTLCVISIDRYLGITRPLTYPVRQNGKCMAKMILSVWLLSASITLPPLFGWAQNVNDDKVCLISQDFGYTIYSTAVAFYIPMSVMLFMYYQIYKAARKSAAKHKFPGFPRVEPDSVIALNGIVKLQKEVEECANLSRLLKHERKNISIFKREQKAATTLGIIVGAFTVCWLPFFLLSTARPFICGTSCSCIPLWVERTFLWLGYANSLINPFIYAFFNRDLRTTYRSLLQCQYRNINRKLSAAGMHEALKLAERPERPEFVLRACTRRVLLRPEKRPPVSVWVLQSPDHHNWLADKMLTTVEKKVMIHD

In the case of `NC(=O)[C@@H]1CCCN1C(=O)CCCCCN1CCN(c2noc3ccccc23)CC1`, the Ratio Ki in the assay with HEK293 [1] is < 1; in the assay on HEK293 [4], 4. In addition, the Ki in assay [2] came out at 50 nM; in assay [3] it was 214 nM.
Consider `CSc1ccccc1N1CCN(Cc2ccc(C(=O)N3CCC[C@H]3C(N)=O)cc2)CC1`, for which the Ratio Ki with HEK293 [1] was 2; in the assay on HEK293 [4], < 1. Also, the results for the Ki in assay [2] and in assay [3] were 567 nM and 313 nM, respectively.
On to `CSc1ccccc1N1CCN(CCCCCC(=O)NC2CCCc3ccccc32)CC1` (stereo unspecified), for which the Ki in assay [2] came out at 0.22 nM. This lies in the sub-nanomolar range.
Take `NC(=O)[C@@H]1Cc2ccccc2CN1C(=O)c1ccc(CN2CCN(c3cccc(Cl)c3Cl)CC2)cc1`: the Ratio Ki in the assay with HEK293 [1] is 6; in the assay with HEK293 [4], < 1. Also, the figures for the Ki in assay [2] and in assay [3] were 1200 nM and 212 nM, respectively.
`CSc1ccccc1N1CCN(CCCCCC(=O)N2Cc3ccccc3C[C@H]2C(N)=O)CC1`: the Ratio Ki is > 78 in the assay with HEK293 [1] and < 1 in the assay on HEK293 [4]. For the same compound, the Ki is 78 nM in assay [2] and < 1 nM in assay [3].
For `NC(=O)[C@@H]1Cc2ccccc2CN1C(=O)CCCCN1CCN(c2ccc(Cl)cc2)CC1`, the Ratio Ki is 1 in the assay with HEK293 [1] and < 1 with HEK293 [4]. For the same compound, the Ki was determined as 223 nM in assay [2] and 211 nM in assay [3].
Consider `CSc1ccccc1N1CCN(Cc2ccc(C(=O)N3Cc4ccccc4C[C@H]3C(N)=O)cc2)CC1`, for which the Ratio Ki is 1 with HEK293 [1] and < 1 in the assay with HEK293 [4]. Further, the Ki in assay [2] worked out at 148 nM; in assay [3], 122 nM.
Turning to `NC(=O)[C@@H]1Cc2ccccc2CN1C(=O)CCCCN1CCN(c2noc3ccccc23)CC1`, the Ratio Ki is < 1 with HEK293 [1] and 21 in the assay on HEK293 [4]. Besides, the Ki in assay [2] was 18 nM; in assay [3], 377 nM.
Take `NC(=O)[C@@H]1CCCN1C(=O)CCCCCN1CCN(c2ccccc2Cl)CC1`: the Ratio Ki was 6 in the assay on HEK293 [1] and < 1 in the assay with HEK293 [4]. In addition, the Ki in assay [2] was determined as 1310 nM; in assay [3], 232 nM.
For `CSc1ccccc1N1CCN(CCCCCC(=O)N2CCC[C@H]2C(N)=O)CC1`, the Ratio Ki was 11 with HEK293 [1] and < 1 with HEK293 [4]. Moreover, the figures for the Ki in assay [2] and in assay [3] were 153 nM and 14 nM, respectively.
For `COc1ccccc1N1CCN(Cc2ccc(C(=O)N3CCC[C@H]3C(N)=O)cc2)CC1` the same measures were < 1, 2, 4150 nM and 6310 nM.
For the compound `CSc1ccccc1N1CCN(CCCCC(=O)N2Cc3ccccc3C[C@H]2C(N)=O)CC1`, the Ratio Ki in the assay with HEK293 [1] is 3; in the assay on HEK293 [4] it was < 1. Also, the figures for the Ki in assay [2] and in assay [3] were 51 nM and 18 nM, respectively.
On to `NC(=O)[C@@H]1CCCN1C(=O)CCCCN1CCN(c2noc3ccccc23)CC1`, for which the results for the Ratio Ki with HEK293 [1] and in the assay with HEK293 [4] were < 1 and 27, respectively. For the same compound, the Ki worked out at 108 nM in assay [2] and 2910 nM in assay [3].
Turning to `NC(=O)[C@@H]1Cc2ccccc2CN1C(=O)CCCCCN1CCN(c2ccccc2O)CC1`, the Ratio Ki is 7 in the assay with HEK293 [1] and < 1 with HEK293 [4]. In addition, the Ki was determined as 476 nM in assay [2] and 72 nM in assay [3].
With `COc1ccccc1N1CCN(CCCCCC(=O)N2Cc3ccccc3C[C@H]2C(N)=O)CC1`, the Ratio Ki in the assay with HEK293 [1] was 25; in the assay with HEK293 [4], < 1. Also, the Ki amounted to 302 nM in assay [2] and 12 nM in assay [3].
In the case of `NC(=O)[C@@H]1CCCN1C(=O)CCCCN1CCN(c2ccccc2O)CC1`, the Ratio Ki with HEK293 [1] was 36; in the assay on HEK293 [4] it was < 1. Besides, the Ki was 1870 nM in assay [2] and 52 nM in assay [3].
On to `NC(=O)[C@@H]1Cc2ccccc2CN1C(=O)CCCCCCN1CCN(c2noc3ccccc23)CC1`, for which the figures for the Ratio Ki in the assay on HEK293 [1] and in the assay on HEK293 [4] were < 1 and 3, respectively. Further, the Ki in assay [2] came to 28 nM; in assay [3], 89 nM.
As to `NC(=O)[C@@H]1CCCN1C(=O)CCCCCN1CCN(c2cccc(Cl)c2)CC1`, the results for the Ratio Ki in the assay with HEK293 [1] and in the assay with HEK293 [4] were 13 and < 1, respectively. For the same compound, the Ki was 478 nM in assay [2] and 38 nM in assay [3].
Taken in the same sequence, the figures for `COc1ccccc1N1CCN(Cc2ccc(C(=O)N3Cc4ccccc4C[C@H]3C(N)=O)cc2)CC1` were 7, < 1, 579 nM and 77 nM.
For `NC(=O)[C@@H]1Cc2ccccc2CN1C(=O)CCCCCN1CCN(c2cccc(Cl)c2)CC1`, the Ratio Ki was 1 in the assay with HEK293 [1] and < 1 in the assay on HEK293 [4]. Besides, the Ki stood at 725 nM in assay [2] and 499 nM in assay [3].
As for `NC(=O)[C@@H]1CCCN1C(=O)CCCCCN1CCN(c2ccc(F)cc2)CC1`, the Ratio Ki in the assay with HEK293 [1] is 2; in the assay with HEK293 [4] it was < 1. In addition, the Ki in assay [2] was 1190 nM; in assay [3], 573 nM.
For `CSc1ccccc1N1CCN(CCCCCCC(=O)N2CCC[C@H]2C(N)=O)CC1`, the Ratio Ki in the assay with HEK293 [1] is 21; in the assay on HEK293 [4], < 1. Moreover, the Ki was 495 nM in assay [2] and 23 nM in assay [3].
Regarding `NC(=O)[C@@H]1Cc2ccccc2CN1C(=O)CCCCCN1CCN(c2cccc(Cl)c2Cl)CC1`, the figures for the Ratio Ki in the assay on HEK293 [1] and with HEK293 [4] were 6 and < 1, respectively. Further, the Ki in assay [2] was found to be 95 nM; in assay [3] it was 16 nM.
In the case of `COc1ccccc1N1CCN(CCCCC(=O)N2Cc3ccccc3C[C@H]2C(N)=O)CC1`, the Ratio Ki in the assay with HEK293 [1] is 5; with HEK293 [4], < 1. Besides, the inhibition constant Ki in assay [2] is 551 nM; in assay [3], 107 nM.
Taken in the same sequence, the figures for `NC(=O)[C@@H]1Cc2ccccc2CN1C(=O)CCCCCN1CCN(c2ccc(F)cc2)CC1` were < 1, 6, 107 nM and 643 nM.
For `NC(=O)[C@@H]1Cc2ccccc2CN1C(=O)CCCCCN1CCN(c2noc3ccccc23)CC1` the same measures were < 1, 10, 22 nM and 230 nM.
`CSc1ccccc1N1CCN(CCCCC(=O)N2CCC[C@H]2C(N)=O)CC1`: the values for the Ratio Ki with HEK293 [1] and with HEK293 [4] were 3 and < 1, respectively. The Ki was determined as 163 nM in assay [2] and 47 nM in assay [3].
Taken in the same sequence, the figures for `NC(=O)[C@@H]1CCCN1C(=O)CCCCCN1CCN(c2ccccc2F)CC1` were 22, < 1, 3130 nM and 141 nM.
Consider `COc1ccccc1N1CCN(CCCCCC(=O)N2CCC[C@H]2C(N)=O)CC1`, for which the Ratio Ki in the assay with HEK293 [1] was 27; in the assay with HEK293 [4], < 1. In addition, the Ki in assay [2] came out at 1200 nM; in assay [3], 44 nM.
Regarding `NC(=O)[C@@H]1CCCN1C(=O)CCCCN1CCN(c2cccc(Cl)c2Cl)CC1`, the Ratio Ki in the assay with HEK293 [1] and in the assay on HEK293 [4] was < 1 each time. Further, the Ki in assay [2] was 113 nM; in assay [3], 83 nM.
Take `CSc1ccccc1N1CCN(CCCCCCC(=O)N2Cc3ccccc3C[C@H]2C(N)=O)CC1`: the Ratio Ki with HEK293 [1] is 55; in the assay on HEK293 [4], < 1. Further, the Ki in assay [2] was 111 nM; in assay [3] it was 2 nM.
For `COc1ccccc1N1CCN(CCCCC(=O)N2CCC[C@H]2C(N)=O)CC1`, the Ratio Ki is 3 with HEK293 [1] and < 1 in the assay on HEK293 [4]. In addition, the Ki in assay [2] was 634 nM; in assay [3], 214 nM.
For the compound `NC(=O)[C@@H]1Cc2ccccc2CN1C(=O)CCCCN1CCN(c2ccc(F)cc2)CC1`, the Ratio Ki was < 1 in the assay on HEK293 [1] and 6 in the assay with HEK293 [4]. For the same compound, the Ki in assay [2] worked out at 295 nM; in assay [3], 1910 nM.
For `NC(=O)[C@@H]1Cc2ccccc2CN1C(=O)CCCCCN1CCN(c2ccccc2Cl)CC1`, the Ratio Ki in the assay on HEK293 [1] is 2; in the assay with HEK293 [4] it was < 1. For the same compound, the results for the Ki in assay [2] and in assay [3] were 393 nM and 236 nM, respectively.
For the compound `NC(=O)[C@@H]1CCCN1C(=O)CCCCCN1CCN(c2cccc(Cl)c2Cl)CC1`, the Ratio Ki in the assay on HEK293 [1] was 45; in the assay on HEK293 [4], < 1. Moreover, the Ki in assay [2] was determined as 179 nM; in assay [3] it was 4 nM.
As to `NC(=O)[C@@H]1CCCN1C(=O)CCCCCCN1CCN(c2noc3ccccc23)CC1`, the Ratio Ki in the assay on HEK293 [1] is < 1; with HEK293 [4], 1. In addition, the Ki was determined as 101 nM in assay [2] and 122 nM in assay [3].
